Measurements: ChEMBL document CHEMBL1122831, “Synthesis and structure-activity relationships of novel arylfluoroquinolone antibacterial agents” (1985)
Converted amounts (≈) assume the structure as drawn.

Assays:
Assay type in all cases: functional
Escherichia coli = experiment: Minimum inhibition concentration in vitro determined against Escherichia coli juhl; settings: Escherichia coli; read-out: MIC
Outline: (§1)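 Agar dilution on brain-heart infusion (BHI) agar with twofold dilutions from a 2000 µg/mL stock, giving final test concentrations of 200-0.005 µg/mL. Organisms were grown overnight in BHI broth at 36 °C, and about 10⁴ organisms were inoculated per plate. Plates were incubated 18 h at 36 °C. MIC was the lowest concentration with no visible growth.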

Klebsiella aerogenes = experiment: Minimum inhibition concentration in vitro determined against Enterobacteri aerogenes ATCC 13048; outline: as §1
Klebsiella pneumoniae = experiment: Minimum inhibition concentration in vitro determined against Klebsiella pneumoniae 8045; outline: as §1
Pseudomonas aeruginosa [1] = experiment: Minimum inhibition concentration in vitro determined against Pseudomona aeruginosa 5007; outline: as §1
Pseudomonas aeruginosa [2] = experiment: Minimum inhibition concentration in vitro determined against Pseudomona aeruginosa K799/WT; outline: as §1
[3] = system: Staphylococcus epidermidis; experiment: Minimum inhibition concentration in vitro determined against Staphylococcus epidermidis 3519; outline: as §1
Staphylococcus aureus [4] = experiment: Minimum inhibition concentration in vitro determined against Staphylococcus aureus ATCC 6538P; outline: as §1
Streptococcus pyogenes = experiment: Minimum inhibition concentration in vitro determined against Streptococcus pyogenes 930; outline: as §1
Staphylococcus aureus [5] = experiment: Minimum inhibition concentration in vitro determined against Staphylococcus aureus CMX 686B; outline: as §1
Enterococcus faecium = experiment: Minimum inhibition concentration in vitro determined against Streptococcus faecium ATCC 8043; outline: as §1
Acinetobacter = experiment: Minimum inhibition concentration in vitro determined against Acinetobacter sp CMX669; outline: as §1

| MIC (Escherichia coli) [µg/mL] | MIC (Klebsiella aerogenes) [µg/mL] | MIC (Klebsiella pneumoniae) [µg/mL] | MIC (Pseudomonas aeruginosa [1]) [µg/mL] | MIC (Pseudomonas aeruginosa [2]) [µg/mL] | MIC [3] [µg/mL] | MIC (Staphylococcus aureus [4]) [µg/mL] | MIC (Streptococcus pyogenes) [µg/mL] | MIC (Staphylococcus aureus [5]) [µg/mL] | MIC (Enterococcus faecium) [µg/mL] | MIC (Acinetobacter) [µg/mL] | Structure (SMILES) |
| --- | --- | --- | --- | --- | --- | --- | --- | --- | --- | --- | --- |
| 0.2 (≈ 0.479 µM) | 0.39 (≈ 0.934 µM) | 0.1 (≈ 0.24 µM) | 1.56 (≈ 3.74 µM) | 1.56 (≈ 3.74 µM) | 0.39 (≈ 0.934 µM) | 0.1 (≈ 0.24 µM) | 0.78 (≈ 1.87 µM) | 0.1 (≈ 0.24 µM) | 0.78 (≈ 1.87 µM) | 0.1 (≈ 0.24 µM) | CN1CCN(c2cc3c(cc2F)c(=O)c(C(=O)O)cn3-c2ccc(F)cc2F)CC1 |
| 6.2 (≈ 13.5 µM) | 12.5 (≈ 27.2 µM) | 3.1 (≈ 6.73 µM) | 50 (≈ 109 µM) | 25 (≈ 54.3 µM) | 3.1 (≈ 6.73 µM) | 3.1 (≈ 6.73 µM) | 50 (≈ 109 µM) | 3.1 (≈ 6.73 µM) | 100 (≈ 217 µM) | 12.5 (≈ 27.2 µM) | CN1CCN(c2cc3c(cc2F)c(=O)c(C(=O)O)cn3-c2ccc(Br)cc2)CC1 |
| 0.78 (≈ 2.05 µM) | 1.56 (≈ 4.09 µM) | 0.2 (≈ 0.524 µM) | 6.2 (≈ 16.3 µM) | 3.1 (≈ 8.13 µM) | 0.78 (≈ 2.05 µM) | 0.78 (≈ 2.05 µM) | 3.1 (≈ 8.13 µM) | 0.78 (≈ 2.05 µM) | 12.5 (≈ 32.8 µM) | 1.56 (≈ 4.09 µM) | CN1CCN(c2cc3c(cc2F)c(=O)c(C(=O)O)cn3-c2ccccc2)CC1 |
| 0.78 (≈ 1.95 µM) | 0.78 (≈ 1.95 µM) | 0.39 (≈ 0.976 µM) | 6.2 (≈ 15.5 µM) | 6.2 (≈ 15.5 µM) | 1.56 (≈ 3.91 µM) | 1.56 (≈ 3.91 µM) | 12.5 (≈ 31.3 µM) | 1.56 (≈ 3.91 µM) | 12.5 (≈ 31.3 µM) | 0.78 (≈ 1.95 µM) | CN1CCN(c2cc3c(cc2F)c(=O)c(C(=O)O)cn3-c2ccccc2F)CC1 |
| 0.78 (≈ 1.82 µM) | 1.56 (≈ 3.65 µM) | 0.78 (≈ 1.82 µM) | 6.2 (≈ 14.5 µM) | 6.2 (≈ 14.5 µM) | 0.39 (≈ 0.912 µM) | 0.1 (≈ 0.234 µM) | 0.78 (≈ 1.82 µM) | 0.39 (≈ 0.912 µM) | 1.56 (≈ 3.65 µM) | 3.1 (≈ 7.25 µM) | CC(=O)NC1CCN(c2cc3c(cc2F)c(=O)c(C(=O)O)cn3-c2ccc(F)cc2)C1 (stereo not given) |
| 6.2 (≈ 15.5 µM) | 6.2 (≈ 15.5 µM) | 3.1 (≈ 7.76 µM) | 50 (≈ 125 µM) | 50 (≈ 125 µM) | 12.5 (≈ 31.3 µM) | 12.5 (≈ 31.3 µM) | 25 (≈ 62.6 µM) | 12.5 (≈ 31.3 µM) | 50 (≈ 125 µM) | 50 (≈ 125 µM) | CN1CCN(c2cc3c(cc2F)c(=O)c(C(=O)O)cn3-c2cccc(F)c2)CC1 |
| 1.56 (≈ 3.75 µM) | 1.56 (≈ 3.75 µM) | 0.78 (≈ 1.88 µM) | 12.5 (≈ 30.1 µM) | 6.2 (≈ 14.9 µM) | 1.56 (≈ 3.75 µM) | 1.56 (≈ 3.75 µM) | 12.5 (≈ 30.1 µM) | 1.56 (≈ 3.75 µM) | 100 (≈ 240 µM) | 1.56 (≈ 3.75 µM) | CN1CCN(c2cc3c(cc2F)c(=O)c(C(=O)O)cn3-c2ccc(Cl)cc2)CC1 |
| 50 (≈ 122 µM) | 50 (≈ 122 µM) | 12.5 (≈ 30.4 µM) | 200 (≈ 486 µM) | 100 (≈ 243 µM) | 50 (≈ 122 µM) | 12.5 (≈ 30.4 µM) | 50 (≈ 122 µM) | 12.5 (≈ 30.4 µM) | 100 (≈ 243 µM) | 50 (≈ 122 µM) | COc1ccc(-n2cc(C(=O)O)c(=O)c3cc(F)c(N4CCN(C)CC4)cc32)cc1 |
| 0.39 (≈ 0.974 µM) | 1.56 (≈ 3.9 µM) | 0.39 (≈ 0.974 µM) | 6.2 (≈ 15.5 µM) | 3.1 (≈ 7.74 µM) | 0.39 (≈ 0.974 µM) | 0.1 (≈ 0.25 µM) | 1.56 (≈ 3.9 µM) | 0.1 (≈ 0.25 µM) | 1.56 (≈ 3.9 µM) | 1.56 (≈ 3.9 µM) | O=C(O)c1cn(-c2ccc(F)cc2)c2cc(N3CCC(O)CC3)c(F)cc2c1=O |
| 1.56 (≈ 4.06 µM) | 3.1 (≈ 8.06 µM) | 1.56 (≈ 4.06 µM) | 6.2 (≈ 16.1 µM) | 6.2 (≈ 16.1 µM) | 0.39 (≈ 1.01 µM) | 0.2 (≈ 0.52 µM) | 1.56 (≈ 4.06 µM) | 0.2 (≈ 0.52 µM) | 3.1 (≈ 8.06 µM) | 1.56 (≈ 4.06 µM) | O=C(O)c1cn(-c2ccc(F)cc2)c2cc(N3CCCCC3)c(F)cc2c1=O |
| 0.78 (≈ 2.11 µM) | 0.78 (≈ 2.11 µM) | 0.39 (≈ 1.05 µM) | 1.56 (≈ 4.21 µM) | 1.56 (≈ 4.21 µM) | 0.2 (≈ 0.54 µM) | 0.1 (≈ 0.27 µM) | 0.78 (≈ 2.11 µM) | 0.1 (≈ 0.27 µM) | 0.78 (≈ 2.11 µM) | 0.78 (≈ 2.11 µM) | O=C(O)c1cn(-c2ccc(F)cc2)c2cc(N3CCCC3)c(F)cc2c1=O |
| 0.39 (≈ 0.943 µM) | 0.78 (≈ 1.89 µM) | 0.2 (≈ 0.484 µM) | 25 (≈ 60.5 µM) | 12.5 (≈ 30.2 µM) | 0.39 (≈ 0.943 µM) | 0.39 (≈ 0.943 µM) | 3.1 (≈ 7.5 µM) | 0.39 (≈ 0.943 µM) | 25 (≈ 60.5 µM) | 0.78 (≈ 1.89 µM) | CN(C)C1CCN(c2cc3c(cc2F)c(=O)c(C(=O)O)cn3-c2ccc(F)cc2)C1 (stereo not given) |
| > 100 | > 100 | > 100 | > 100 | > 100 | > 100 | > 100 | > 100 | > 100 | > 100 | > 100 | Cc1cccc(C)c1-n1cc(C(=O)O)c(=O)c2cc(F)c(N3CCN(C)CC3)cc21 |
| 1.56 (≈ 3.65 µM) | 3.1 (≈ 7.25 µM) | 1.56 (≈ 3.65 µM) | 12.5 (≈ 29.2 µM) | 12.5 (≈ 29.2 µM) | 0.78 (≈ 1.82 µM) | 0.2 (≈ 0.468 µM) | 1.56 (≈ 3.65 µM) | 0.2 (≈ 0.468 µM) | 3.1 (≈ 7.25 µM) | 12.5 (≈ 29.2 µM) | CC(=O)N1CCN(c2cc3c(cc2F)c(=O)c(C(=O)O)cn3-c2ccc(F)cc2)CC1 |
| 1.56 (≈ 3.53 µM) | 1.56 (≈ 3.53 µM) | 0.39 (≈ 0.883 µM) | 12.5 (≈ 28.3 µM) | 12.5 (≈ 28.3 µM) | 1.56 (≈ 3.53 µM) | 0.78 (≈ 1.77 µM) | 6.2 (≈ 14 µM) | 0.78 (≈ 1.77 µM) | 12.5 (≈ 28.3 µM) | 3.1 (≈ 7.02 µM) | CCCCN1CCN(c2cc3c(cc2F)c(=O)c(C(=O)O)cn3-c2ccc(F)cc2)CC1 |
| 0.39 (≈ 0.977 µM) | 1.56 (≈ 3.91 µM) | 0.39 (≈ 0.977 µM) | 6.2 (≈ 15.5 µM) | 3.1 (≈ 7.76 µM) | 0.78 (≈ 1.95 µM) | 0.2 (≈ 0.501 µM) | 0.78 (≈ 1.95 µM) | 0.39 (≈ 0.977 µM) | 1.56 (≈ 3.91 µM) | 12.5 (≈ 31.3 µM) | O=C1CN(c2cc3c(cc2F)c(=O)c(C(=O)O)cn3-c2ccc(F)cc2)CCN1 |
| 0.78 (≈ 1.94 µM) | 0.78 (≈ 1.94 µM) | 0.39 (≈ 0.969 µM) | 3.1 (≈ 7.7 µM) | 3.1 (≈ 7.7 µM) | 0.1 (≈ 0.248 µM) | 0.05 (≈ 0.124 µM) | 0.78 (≈ 1.94 µM) | 0.05 (≈ 0.124 µM) | 0.78 (≈ 1.94 µM) | 0.78 (≈ 1.94 µM) | O=C(O)c1cn(-c2ccc(F)cc2)c2cc(N3CCSCC3)c(F)cc2c1=O |
| 0.39 (≈ 0.943 µM) | 0.39 (≈ 0.943 µM) | 0.2 (≈ 0.484 µM) | 1.56 (≈ 3.77 µM) | 0.78 (≈ 1.89 µM) | 0.2 (≈ 0.484 µM) | 0.1 (≈ 0.242 µM) | 0.39 (≈ 0.943 µM) | 0.2 (≈ 0.484 µM) | 0.78 (≈ 1.89 µM) | 0.39 (≈ 0.943 µM) | CN1CCN(c2cc3c(cc2F)c(=O)c(C(=O)O)cn3-c2ccc(F)cc2)CC1=O |
| 1.56 (≈ 3.53 µM) | 3.1 (≈ 7.02 µM) | 0.78 (≈ 1.77 µM) | 12.5 (≈ 28.3 µM) | 12.5 (≈ 28.3 µM) | 0.78 (≈ 1.77 µM) | 0.2 (≈ 0.453 µM) | 1.56 (≈ 3.53 µM) | 0.2 (≈ 0.453 µM) | 6.2 (≈ 14 µM) | 6.2 (≈ 14 µM) | CCC(=O)N1CCN(c2cc3c(cc2F)c(=O)c(C(=O)O)cn3-c2ccc(F)cc2)CC1 |

| Structure (SMILES) | MIC (Escherichia coli) [µg/mL] | MIC (Klebsiella aerogenes) [µg/mL] | MIC (Klebsiella pneumoniae) [µg/mL] | MIC (Pseudomonas aeruginosa [1]) [µg/mL] | MIC (Pseudomonas aeruginosa [2]) [µg/mL] | MIC [3] [µg/mL] | MIC (Staphylococcus aureus [4]) [µg/mL] | MIC (Streptococcus pyogenes) [µg/mL] | MIC (Staphylococcus aureus [5]) [µg/mL] | MIC (Enterococcus faecium) [µg/mL] | MIC (Acinetobacter) [µg/mL] |
| --- | --- | --- | --- | --- | --- | --- | --- | --- | --- | --- | --- |
| CN1CCN(c2cc3c(cc2F)c(=O)c(C(=O)O)cn3-c2ccc(O)cc2)CC1 | 0.1 (≈ 0.252 µM) | 0.2 (≈ 0.503 µM) | 0.05 (≈ 0.126 µM) | 0.39 (≈ 0.981 µM) | 0.39 (≈ 0.981 µM) | 0.2 (≈ 0.503 µM) | 0.05 (≈ 0.126 µM) | 0.2 (≈ 0.503 µM) | 0.1 (≈ 0.252 µM) | 0.39 (≈ 0.981 µM) | 0.39 (≈ 0.981 µM) |
| O=C(O)c1cn(-c2ccccc2)c2cc(N3CCNCC3)c(F)cc2c1=O | 0.2 (≈ 0.544 µM) | 0.39 (≈ 1.06 µM) | – | 0.78 (≈ 2.12 µM) | 1.56 (≈ 4.25 µM) | 1.56 (≈ 4.25 µM) | 0.39 (≈ 1.06 µM) | 1.56 (≈ 4.25 µM) | 0.39 (≈ 1.06 µM) | 12.5 (≈ 34 µM) | 0.78 (≈ 2.12 µM) |
